This note sets out measurements from ChEMBL document CHEMBL5344463, “Design, Synthesis, and Antifungal Activity of 3-Substituted-2(5H)-Oxaboroles” (ACS Med Chem Lett, 2024).

The test system of series [1] is Staphylococcus aureus. Put plainly: Antibacterial activity against methicillin-resistant Staphylococcus aureus assessed as growth inhibition incubated for 48 hrs in solid agar medium by solid MIC assay. Format: functional.
Another series concerns H9c2. As to the kind of experiment: Cytotoxicity against rat H9c2 cells assessed as cell viability at 100 uM incubated for 24 hrs by CCk8 dye assay. Format: toxicity, cell-based. Particulars: h9c2, 24 h. The procedure, abridged: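 Rat myoblast H9c2 cells are exposed to 100 μM compound for 24 h. Viability is normalized to PBS no-treatment control. Values are mean ± SEM, n = 3.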

The next series has as its system Erythrocyte. Put plainly: Hemolytic activity in sheep erythrocytes assessed as cell lysis at 50 to 100 uM measured after 1 hr. Format: toxicity, cell-based, Ovis aries. Particulars: dose 50-100 µM. Summed up:
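Erythrocytes are exposed to compound at 50 and 100 μM for 1 h. Lysis is normalized to a Triton X-100 positive control. Values are mean ± SEM, n = 3.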

Series [2] concerns Candida albicans. Put plainly: Antifungal activity against Candida albicans assessed as growth inhibition at 50 ug/ml in liquid medium by liquid MIC assay. Format: functional, organism-based. To be noted: dose 50.0 µg/ml. The procedure, abridged: (§1)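 Single-concentration liquid-medium growth screen of non-spore-forming microbes, run at 50 and 12.5 μg/mL. Growth is read by absorbance.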

For series [3], the system named is Saccharomyces cerevisiae. Put plainly: Antimicrobial activity against Saccharomyces cerevisiae assessed as growth inhibition at 50 ug/ml in liquid medium by liquid MIC assay. Format: functional, organism-based. To be noted: dose 50.0 µg/ml. The procedure, abridged: as §1
The test system of series [4] is Staphylococcus aureus. As to the kind of experiment: Antibacterial activity against methicillin-resistant Staphylococcus aureus assessed as growth inhibition at 50 ug/ml in liquid medium by liquid MIC assay. Particulars: dose 50.0 µg/ml. Format: functional, organism-based. The procedure, abridged: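 Single-point growth-inhibition screen in liquid medium against nonspore-forming organisms. Compound tested at 50 and 12.5 μg/mL, growth read by absorbance, and reported at the 50 μg/mL level.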

The test system of a further series is Escherichia coli. Put plainly: Antibacterial activity against Escherichia coli ATCC 25922 assessed as growth inhibition incubated for 48 hrs in liquid medium by microbroth dilution assay. Particulars: ATCC 25922, 48 h. Background: In broth dilution the organism is exposed to a series of concentrations in liquid medium.
In series [5] the test system is Trichophyton mentagrophytes. As to the kind of experiment: Antifungal activity against Trichophyton mentagrophytes assessed as growth inhibition incubated for 48 hrs in solid agar medium by solid MIC assay. Format: functional. Summed up:
(§2)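 Dose-dependent solid-agar MIC assay for spore-forming fungi (liquid media unusable because mycelia clump and block absorbance). Compound tested at […] in agar. Fungal growth scored visually as white mycelia on the plates. MIC is taken from biological replicates.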

The next series has as its system Penicillium chrysogenum. Put plainly: Antifungal activity against Penicillium chrysogenum assessed as growth inhibition incubated for 48 hrs in solid agar medium by solid MIC assay. Format: functional. Summed up: as §2
Another series deals with Aspergillus flavus. As to the kind of experiment: Antifungal activity against Aspergillus flavus assessed as growth inhibition incubated for 48 hrs in solid agar medium by solid MIC assay. Format: functional. Summed up:
as §2

Series [6] has as its system Candida albicans. As to the kind of experiment: Antifungal activity against Candida albicans assessed as growth inhibition incubated for 48 hrs in solid agar medium by solid MIC assay. Format: functional.
Series [7] relates to Saccharomyces cerevisiae. Put plainly: Antimicrobial activity against Saccharomyces cerevisiae assessed as growth inhibition incubated for 48 hrs in solid agar medium by solid MIC assay. Format: functional.
In the next series the test system is Bacillus cereus. As to the kind of experiment: Antibacterial activity against Bacillus cereus assessed as growth inhibition incubated for 48 hrs in solid agar medium by solid MIC assay. Format: functional.
The next series relates to Pseudomonas aeruginosa. As to the kind of experiment: Antibacterial activity against Pseudomonas aeruginosa deltaMexAB-OprM assessed as growth inhibition incubated for 48 hrs in solid agar medium by solid MIC assay. Format: functional.

Values after ≈ are worked out from the molar mass of the structure shown. Active and inactive are the calls of the source. No cut-off for these calls is given here. Bounds are passed on as bounds.

As for `OB1OCc2cc(F)ccc21` [TAVABOROLE], in the series on Staphylococcus aureus [1], the MIC (commonly the least concentration at which growth counts as inhibited) is above 50 µg/mL. Further, the Activity result in the series with H9c2 and in the series on Erythrocyte was “Non-Toxic” throughout.

For the compound `OB1OCC=C1c1cccc(I)c1`, the result in the series with Candida albicans [2] and in the series on Saccharomyces cerevisiae [3] was Active. Also, the result in the series on Staphylococcus aureus [4] was inactive. The Activity entry in the series with H9c2 and in the series with Erythrocyte was “Non-Toxic” throughout.

In the case of `Cc1cccc(C2=CCOB2O)c1`, the result in the series on Saccharomyces cerevisiae [3] was Active. The Activity result with H9c2 and in the series on Erythrocyte was “Non-Toxic” in each case.

Take `OB1OCC=C1c1cccc(Cl)c1`: the result in the series on Saccharomyces cerevisiae [3] was Active. Besides, the Activity entry with H9c2 and in the series on Erythrocyte was “Non-Toxic” each time.

Take `OB1OCC=C1C1=CCCCC1`: the outcome in the series on Saccharomyces cerevisiae [3] was Active.

For the compound `OB1OCC=C1c1ccc(Br)cc1`, the result with Candida albicans [2] and in the series on Saccharomyces cerevisiae [3] was Active. For the same compound, the Activity entry with H9c2 and in the series on Erythrocyte was “Non-Toxic” each time.

Turning to `Cc1cc(F)cc(C2=CCOB2O)c1`, in the series with Saccharomyces cerevisiae [3], the result was Active. In addition, the Activity result in the series with H9c2 and with Erythrocyte was “Non-Toxic” each time. The MIC with Escherichia coli was above 50 µg/mL.

For `OB1OCC=C1c1ccc(OC(F)(F)F)cc1`, the result in the series on Candida albicans [2] and with Saccharomyces cerevisiae [3] was Active. The Activity result in the series with H9c2 and in the series with Erythrocyte was “Non-Toxic” throughout.

For the compound `OB1OCC=C1c1ccc(F)cc1`, in the series on Candida albicans [2], the outcome was Active. Besides, the Activity entry in the series with H9c2 and in the series with Erythrocyte was “Non-Toxic” each time. For the same compound, in the series on Escherichia coli, the MIC was found to be 42 µg/mL (≈ 236 µM).

`OB1OCC=C1c1ccccc1F`: the result in the series on Saccharomyces cerevisiae [3] was Active. Further, the Activity result with H9c2 and in the series on Erythrocyte was “Non-Toxic” in each case.

Turning to NYSTATIN, the minimum inhibitory concentration (MIC) in series [5] was 3.13 µg/mL; in the series with Penicillium chrysogenum it was 1.56 µg/mL; in the series on Aspergillus flavus, 2.6 µg/mL; with Candida albicans [6] it was 0.78 µg/mL; in the series on Saccharomyces cerevisiae [7], 1.56 µg/mL; in the series on Bacillus cereus, above 50 µg/mL. In addition, the minimum inhibitory concentration (MIC) in the series on Staphylococcus aureus [1] and in the series on Pseudomonas aeruginosa was above 50 µg/mL throughout.

As for `CC(C)(C)c1ccc(C2=CCOB2O)cc1`, the Activity result in the series with H9c2 and in the series with Erythrocyte was “Non-Toxic” in each case.

Take `OB1OCC=C1c1cccs1`: the result with Saccharomyces cerevisiae [3] was Active. Besides, in the series on Escherichia coli, the MIC was 42 µg/mL (≈ 253 µM).

In the case of `OB1OCC=C1c1ccc2ccccc2c1`, the Activity result in the series with H9c2 and in the series on Erythrocyte was “Non-Toxic” in each case.

As to `OB1OCC=C1c1ccc(Cl)cc1`, the result in the series on Candida albicans [2] and in the series with Saccharomyces cerevisiae [3] was Active. The Activity entry in the series on H9c2 and in the series on Erythrocyte was “Non-Toxic” each time.

Take `OB1OCC=C1c1ccccc1`: the outcome with Saccharomyces cerevisiae [3] was Active.

For the compound `COc1cccc(C2=CCOB2O)c1`, in the series with Saccharomyces cerevisiae [3], the result was Active.

With `CCCc1ccc(C2=CCOB2O)cc1`, the result with Saccharomyces cerevisiae [3] was Active. The Activity result with H9c2 and with Erythrocyte was “Non-Toxic” in each case.

For `Cc1ccc(C2=CCOB2O)cc1`, the outcome in the series on Saccharomyces cerevisiae [3] was Active. The Activity result in the series with H9c2 and with Erythrocyte was “Non-Toxic” in each case. The MIC in the series with Escherichia coli was found to be 42 µg/mL (≈ 241 µM).

As for `OB1OCC=C1c1cccc(F)c1`, the outcome in the series on Saccharomyces cerevisiae [3] was Active. The Activity result in the series on H9c2 and in the series with Erythrocyte was “Non-Toxic” each time.

With `OB1OCC=C1c1ccccc1Cl`, the result with Saccharomyces cerevisiae [3] was Active.

Regarding `OB1OCC=C1c1ccc2occc2c1`, the outcome in the series with Candida albicans [2] and in the series on Saccharomyces cerevisiae [3] was Active. Moreover, the Activity entry with H9c2 and with Erythrocyte was “Non-Toxic” each time.

Regarding `OB1OCC=C1c1cccc(Br)c1`, the result with Candida albicans [2] and in the series on Saccharomyces cerevisiae [3] was Active. For the same compound, the Activity entry in the series on H9c2 and in the series on Erythrocyte was “Non-Toxic” throughout.
